Experimental data as given in PMC3080100 (Chemical biology & drug design, 2011).
Each block holds one substance with its values, some of them ahead of it. * marks the point of attachment. FITC = O=C1OC2(c3ccc(O)cc3Oc3cc(O)ccc32)c2ccc(NC(=S)*)cc21

What was measured:
Assay type in all cases: cell-based, mouse
EpH4 cells [1] = test: Live-cell binding/localization of FITC-labeled peptide at 4°C, EpH4; conditions: 400 μM, 1 hour at 4°C; for localization/binding of FITC-peptide at the plasma membrane: live imaging; for fluorescence intensity of FITC: washed in ice cold PBS, background subtracted, mean ± SEM, n=3 separate cultures, p=0.007
Summary of the method: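 EpH4 cells were incubated 1 h at 4°C with 400 μM FITC-labelled test compound. Washed in ice-cold PBS and imaged live, without fixation. FITC intensity was measured after background subtraction. Mean ± SEM, n=3 separate cultures.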

claudin-4 = test: Claudin-4 localization by immunofluorescence; conditions: EpH4 cells; for claudin-4 localization: 16 hours; for claudin-4 localization, time course: 400 μM, 16 hours at 4°C
EpH4 cells [2] = test: Apoptosis scored as caspase-3 positive cells; conditions: mean ± SEM; for percentage of cells containing caspase-3 (apoptosis): 2 mM peptide; for percent apoptosis (caspase-3 positive cells): 200 μM peptide, 16 hours at 37°C
Summary of the method: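 EpH4 monolayers were exposed for 16 h to test compound over a dose range and fixed in 2% PFA (15 min RT). Then 0.5% Triton X-100 for 5 min and 2% BSA for 1 h. Primary: rabbit anti-cleaved caspase-3 (1:100), ± rat anti-ZO-1 (1:50), 1 h. Secondary: Cy3/FITC (1:150), 45 min. Percent positive cells scored; mean ± SEM, n=3-6 wells; unpaired t-test versus untreated.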

3T3L1 cells [3] = test: Active caspase-3 and -7, live-cell fluorescent indicator, 3T3L1 fibroblasts; conditions: 3T3L1 fibroblast cells, 400 μM, 1 hour at 4°C then up to 4 hours at 37°C
Summary of the method: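 Live imaging of EpH4 or 3T3L1 cells (3T3L1 in DMEM/F12 with 10% bovine calf serum, split 1:8 every 2-3 days). Cells received 400 μM FITC-labelled test compound for 1 h at 4°C. Active caspase-3/7 indicator was then applied for 1 h at 4°C (time 0), or after 30 min, 2 h or 4 h at 37°C. PBS wash, then fluorescence imaging.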

caspase-8 [4] = test: Active caspase-8 by antibody, time course after warming from 4°C to 37°C; conditions: EpH4 cells, 400 μM, 16 hours at 4°C, then 4 hr at 37°C
Summary of the method: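 EpH4 cells grown 4–5 days on glass chamber slides to form tight junctions, in DMEM with 5% FBS and 10 mM Hepes. Exposed to 400 μM FITC-labelled D-form test peptide for 16 h at 4°C (final DMSO <0.5%). Then fixed (time 0) or moved to 37°C for 30 min, 2 h or 4 h. Fixed in 2% paraformaldehyde, permeabilised, BSA-blocked, immunostained for claudin-4 and active caspase-8, then imaged.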

caspase-3 = test: Active caspase-3; conditions: EpH4 cells
Summary of the method: (§1)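 EpH4 cells were grown 4-5 days on 8-well chamber slides to form tight junctions, then exposed to test compound or control peptide for 8, 16 or 24 h (DMSO <0.5% final). For the last 1 h, growth medium held 1X FLICA probe (sulforhodamine-DEVD-fmk for caspase-3/7; carboxyfluorescein-LETD-fmk for caspase-8). Optional 1 μM Hoechst 33342, 5 min 37°C; HBSS wash; 2% PFA, 15 min RT. Mean ± SEM, n=3-6.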

3T3L1 cells [5] = test: Live-cell binding/localization of FITC-labeled peptide at 4°C, 3T3L1; conditions: 3T3L1 fibroblast cells, 400 μM, 1 hour at 4°C, live imaging
Summary of the method: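 3T3L1 fibroblasts grown in DMEM/F12 with 10% bovine calf serum and plated on glass chamber slides. Given 400 μM FITC-linked D-form test peptide for 1 h at 4°C. Then either 1 h with live caspase-3/7 FLICA indicator at 4°C (time 0), or 30 min, 2 h or 4 h at 37°C before 1 h with indicator. Washed in cold PBS and imaged live without fixation.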

claudin-3 = test: Claudin-3 localization by immunofluorescence; conditions: EpH4 cells, 16 hours, co-stained with ZO-1
Summary of the method: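 EpH4 monolayers were exposed to peptide for 16 h, then fixed in 2% paraformaldehyde for 15 min at room temperature. Permeabilised with 0.5% Triton X-100 and blocked 1 h in 2% BSA. Stained 1 h with rabbit anti-claudin-3 (1:200) and rat anti-ZO-1 (1:50), then 45 min with fluorophore-conjugated donkey secondaries (1:150). Nuclei counterstained with DAPI; confocal z-stacks imaged.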

caspase-8 [6] = test: Active caspase-8, live-cell fluorescent indicator; conditions: EpH4 cells, 16 hours of peptide, indicator added during the last hour
Summary of the method: as §1

EpH4 cells [7] = test: TUNEL staining
Summary of the method: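 EpH4 cells on chamber slides were exposed to 350 μM test compound or control peptide for 8, 16 or 24 h. Fixed in 2% PFA and permeabilised in 1% sodium citrate with 0.1% Triton X-100. TUNEL staining used a TMR-red in situ cell death kit per manufacturer. Mean ± SEM, n=3-6.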

Substance: {FITC}-DGYNP-NH2 [FITC-D(G)YNP]
- localization/binding of FITC-peptide at the plasma membrane (EpH4 cells [1]): binds poorly
- fluorescence intensity of FITC (EpH4 cells [1]): 18.38±9.26

Substance: LYQY [reference compound]
- claudin-4 localization (claudin-4; 350 μM peptide, anti-claudin-4): no effect

Substance: Ac-C-DFYNP-C-amide (disulfide) [peptide 3]
- percentage of cells containing caspase-3 (apoptosis) (EpH4 cells [2]; 16 hours, n=3-6): 7.96 ± 0.75%
- percentage of cells containing caspase-3 (apoptosis) (EpH4 cells [2]; 16 hours, n=3-6, listed as L-peptide): about 7%

- caspase-8 activation, time course (caspase-8 [4]): significant caspase-8 activation
Substance: {FITC}-DFYNP-NH2
- caspase-3 and/or -7 activation, live cells (3T3L1 cells [3]): no caspase activation
- percent apoptosis (caspase-3 activation) (EpH4 cells [2]; 800 μM peptide, 16 hours, n=3-6): 10.58±0.83%
- caspase-3 and/or -7 activation, live cells (caspase-3; 400 μM, 1 hour at 4°C then 4 hours at 37°C): significantly increased
- localization/binding of FITC-peptide at the plasma membrane (EpH4 cells [1]): localizes to the plasma membrane at the sites of cell junctions
- fluorescence intensity of FITC (EpH4 cells [1]): 82.71±5.80
- localization/binding of FITC-peptide at the plasma membrane (3T3L1 cells [5]): does not, however, appear to bind to the plasma membranes
- claudin-4 localization, time course (claudin-4; then 30 min at 37°C): significant amount of claudin-4 mis-localization
- claudin-4 localization, time course (claudin-4; then 4 hr at 37°C): significant claudin-4 mis-localization
- claudin-4 localization (claudin-4; 800 μM peptide): mis-localization of claudin-4 away from tight junctions

Substance: Ac-DFYNP-amide [linear D-peptide]
- claudin-3 localization (claudin-3; linear D-peptide): mis-localization away from tight junctions
- percent apoptosis (caspase-3 positive cells) (EpH4 cells [2]; n=3-6): 12.27±0.72%
- claudin-4 localization (claudin-4; linear D-peptide, co-stained with ZO-1): mis-localized

Substance: Ac-DGYNP-amide [D(G)YNP]
- claudin-3 localization (claudin-3; 400 μM peptide): remained restricted to the tight junctions
- percent apoptosis (caspase-3 positive cells) (EpH4 cells [2]; n=3-6): 1.46±0.53%
- percentage of cells containing caspase-3 (apoptosis) (EpH4 cells [2]; 16 hours, n=3-6): 1.34±0.21%
- claudin-4 localization (claudin-4; 400 μM peptide, anti-claudin-4): not affected

Substance: NH2-C-DFYNP-C-OH (disulfide) [peptide 1]
- cells with activated caspase-8 compared to control (caspase-8 [6]): significant number of cells
- percentage of cells containing caspase-3 (apoptosis) (EpH4 cells [2]; 16 hours, n=3-6): 7.17 ± 1.24%
- cells with activated caspase-3 compared to control (caspase-3; 16 hours of peptide, indicator added during the last hour): significant number of cells
- claudin-4 localization (claudin-4; 400 μM peptide, anti-claudin-4): mis-localization
- TUNEL staining compared to control peptide treated cells (EpH4 cells [7]; 350 μM, 8, 16 or 24 hours): significantly increased
- time of peak TUNEL staining (EpH4 cells [7]; 350 μM, tested at 8, 16 or 24 hours): ~16 h

Substance: Ac-C-DFYNP-C-OH (disulfide) [peptide 2]
- percentage of cells containing caspase-3 (apoptosis) (EpH4 cells [2]; 16 hours, n=3-6): 9.22 ± 0.65%

Substance: Ac-C-DFYNP-C-amide (disulfide) [disulfide-bridged D-peptide]
- percent apoptosis (caspase-3 positive cells) (EpH4 cells [2]; n=3-6): 16.46 ± 0.51%
- percentage of cells containing caspase-3 (apoptosis) (EpH4 cells [2]; 16 hours, n=3-6, listed as D-peptide): 100%
